Target: Adenosine receptor A2a (Homo sapiens, UniProt P29274)
Test: Affinity for A2a receptor by displacement of [3H]-CGS- 21680 from human striatum

Chain of Adenosine receptor A2a (P29274 whole entry): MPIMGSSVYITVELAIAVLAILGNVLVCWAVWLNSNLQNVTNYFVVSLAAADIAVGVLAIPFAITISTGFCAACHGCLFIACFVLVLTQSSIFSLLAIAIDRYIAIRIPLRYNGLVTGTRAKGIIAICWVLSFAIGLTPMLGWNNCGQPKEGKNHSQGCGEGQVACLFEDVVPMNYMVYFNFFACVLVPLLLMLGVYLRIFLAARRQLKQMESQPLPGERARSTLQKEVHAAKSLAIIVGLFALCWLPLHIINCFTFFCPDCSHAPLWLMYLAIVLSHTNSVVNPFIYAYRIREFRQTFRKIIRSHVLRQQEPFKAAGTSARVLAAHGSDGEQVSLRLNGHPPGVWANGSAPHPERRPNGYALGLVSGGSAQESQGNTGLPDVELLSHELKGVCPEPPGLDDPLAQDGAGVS

Structure (SMILES)	Ki
CCNC(=O)[C@H]1OC(n2cnc3c(NCCCCNc4ccc([N+](=O)[O-])c5nonc45)ncnc32)[C@H](O)[C@@H]1O (stereo not given in full)	> 10 µM
CCNC(=O)[C@H]1OC(n2cnc3c(NCCNc4ccc([N+](=O)[O-])c5nonc45)ncnc32)[C@H](O)[C@@H]1O (stereo not given in full)	6.75 µM

Stronger by Ki, values ahead:

Ki	Structure (SMILES)
6.1 µM	CCNC(=O)[C@H]1OC(n2cnc3c(NCCCCCCCCCCNc4ccc([N+](=O)[O-])c5nonc45)ncnc32)[C@H](O)[C@@H]1O (stereo not given in full)
6.08 µM	CCNC(=O)[C@H]1OC(n2cnc3c(NCCCCCCNc4ccc([N+](=O)[O-])c5nonc45)ncnc32)[C@H](O)[C@@H]1O (stereo not given in full)
5.1 µM	CCNC(=O)[C@H]1OC(n2cnc3c(NCCCCCCCCNc4ccc([N+](=O)[O-])c5nonc45)ncnc32)[C@H](O)[C@@H]1O (stereo not given in full)

Target: T1, Adenosine receptor A1 (Homo sapiens, UniProt P30542)
T1 sequence (P30542 whole entry): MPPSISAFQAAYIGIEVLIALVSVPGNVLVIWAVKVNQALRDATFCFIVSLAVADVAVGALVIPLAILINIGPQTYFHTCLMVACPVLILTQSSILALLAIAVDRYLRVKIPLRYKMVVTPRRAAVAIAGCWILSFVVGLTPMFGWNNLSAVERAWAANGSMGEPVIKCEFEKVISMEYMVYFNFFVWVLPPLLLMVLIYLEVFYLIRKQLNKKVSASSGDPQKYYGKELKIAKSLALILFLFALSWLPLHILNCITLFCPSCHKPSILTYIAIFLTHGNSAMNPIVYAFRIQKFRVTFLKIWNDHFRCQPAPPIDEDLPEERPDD
Test: Affinity for Adenosine A1 receptor by displacement of [3H]DPCPX from human cerebral cortex
Assay type: tissue-based
How it was run: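 Membranes from human cerebral cortex; competition against [3H]DPCPX. IC50 fitted by non-linear least squares and converted to Ki via Cheng–Prusoff; means ± SE of three experiments.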

Structure (SMILES)	Ki
CCNC(=O)[C@H]1OC(n2cnc3c(NCCCCNc4ccc([N+](=O)[O-])c5nonc45)ncnc32)[C@H](O)[C@@H]1O (stereo not given in full)	> 10 µM
CCNC(=O)[C@H]1OC(n2cnc3c(NCCNc4ccc([N+](=O)[O-])c5nonc45)ncnc32)[C@H](O)[C@@H]1O (stereo not given in full)	> 10 µM

Now from value to compound:

Ki	Structure (SMILES)
6.35 µM	CCNC(=O)[C@H]1OC(n2cnc3c(NCCCCCCCCCCNc4ccc([N+](=O)[O-])c5nonc45)ncnc32)[C@H](O)[C@@H]1O (stereo not given in full)
> 10 µM	CCNC(=O)[C@H]1OC(n2cnc3c(NCCCCCCNc4ccc([N+](=O)[O-])c5nonc45)ncnc32)[C@H](O)[C@@H]1O (stereo not given in full)
3.48 µM	CCNC(=O)[C@H]1OC(n2cnc3c(NCCCCCCCCNc4ccc([N+](=O)[O-])c5nonc45)ncnc32)[C@H](O)[C@@H]1O (stereo not given in full)

Target: T2, Adenosine receptor A3 (Homo sapiens, UniProt P0DMS8)
T2 sequence (P0DMS8 whole entry): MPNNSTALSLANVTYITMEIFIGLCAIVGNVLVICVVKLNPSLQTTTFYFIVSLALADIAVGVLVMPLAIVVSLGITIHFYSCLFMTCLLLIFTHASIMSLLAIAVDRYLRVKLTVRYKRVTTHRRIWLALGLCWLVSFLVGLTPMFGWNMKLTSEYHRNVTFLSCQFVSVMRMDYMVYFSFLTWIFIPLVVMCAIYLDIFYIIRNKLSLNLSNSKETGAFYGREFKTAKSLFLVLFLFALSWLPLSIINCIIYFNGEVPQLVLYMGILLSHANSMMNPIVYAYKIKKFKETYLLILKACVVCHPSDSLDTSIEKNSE
Test: Displacement of [125I]AB-MECA from human Adenosine A3 receptor expressed in CHO cells
Assay type: cell-based

Structure (SMILES)	Ki
CCNC(=O)[C@H]1OC(n2cnc3c(NCCCCNc4ccc([N+](=O)[O-])c5nonc45)ncnc32)[C@H](O)[C@@H]1O (stereo not given in full)	0.381 µM
CCNC(=O)[C@H]1OC(n2cnc3c(NCCNc4ccc([N+](=O)[O-])c5nonc45)ncnc32)[C@H](O)[C@@H]1O (stereo not given in full)	0.0558 µM

Other lines, results leading:

Ki	Structure (SMILES)
0.0281 µM	CCNC(=O)[C@H]1OC(n2cnc3c(NCCCCCCCCCCNc4ccc([N+](=O)[O-])c5nonc45)ncnc32)[C@H](O)[C@@H]1O (stereo not given in full)
0.0236 µM	CCNC(=O)[C@H]1OC(n2cnc3c(NCCCCCCNc4ccc([N+](=O)[O-])c5nonc45)ncnc32)[C@H](O)[C@@H]1O (stereo not given in full)
0.00744 µM	CCNC(=O)[C@H]1OC(n2cnc3c(NCCCCCCCCNc4ccc([N+](=O)[O-])c5nonc45)ncnc32)[C@H](O)[C@@H]1O (stereo not given in full)

— ChEMBL document CHEMBL1133855 (Bioorg Med Chem Lett, 2001)
